Here are results for 12 compounds from ChEMBL document CHEMBL3392956, “Evaluation of synthetic naphthalene derivatives as novel chemical chaperones that mimic 4-phenylbutyric acid” (Bioorg Med Chem Lett, 2015).

The source made the active and inactive calls. The rule behind the calls is not given here.

For series [1], the system named is SH-SY5Y. The series is described as follows: Protection against ER stress-induced human SH-SY5Y cell damage assessed as cell viability at 0.1 mM after 48 hrs by crystal violet assay. It is filed as functional, cell-based. The method, boiled down:
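Human neuroblastoma SH-SY5Y cells stably expressing Pael-R–FLAG were incubated with or without compound at 0.1, 0.5 or 1.0 mM for 48 h. Viability was determined by crystal violet assay. Values are means ± SE of three independent experiments.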

The nature of series [2]: Chemical chaperone activity assessed as suppression of alpha-lactalbumin-bovine serum albumin aggregation at 0.3 mM by turbidity assay. It is filed as physicochemical. As to conditions: 300 µM. The method, boiled down: (§1)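 Reduced alpha-lactalbumin (r-LA) was made by incubating LA with 5 mM dithiothreitol and 2.5 mM EDTA for 30 min at 25 °C. Aggregation was started at 37 °C by adding denatured bovine serum albumin, with DMSO vehicle or compound present. Turbidity was read as optical density at 488 nm and expressed relative to the matching controls. Values are means ± SE of four independent experiments.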

Series [3] can be described thus: Chemical chaperone activity assessed as suppression of alpha-lactalbumin-bovine serum albumin aggregation at 3 mM by turbidity assay. It is filed as physicochemical. As to conditions: 3000 µM. In outline:
as §1

`COc1ccc2ccccc2c1CCCCC(=O)O`: the outcome in series [1] was Active. Further, the outcome in series [2] was Active.

With `O=C(O)CCCc1ccccc1`, the result in series [1] was Active. In series [3], the outcome was Active.

With `COc1ccc2ccccc2c1CC/C=C/C(=O)O`, the outcome in series [1] was Active. The outcome in series [2] was Active.

Consider `COc1ccc2ccccc2c1/C=C/C(=O)O`, for which the result in series [1] was Active. Besides, in series [2], the result was Active.

With `COc1ccc2cc(CCC(=O)O)ccc2c1`, in series [1], the outcome was Active. Also, the outcome in series [2] was Active.

`COc1ccc(CCC(=O)O)c2ccccc12`: the outcome in series [1] was Active. For the same compound, the result in series [2] was Active.

Turning to `COc1ccc2cc(CC/C=C/C(=O)O)ccc2c1`, the outcome in series [1] was Active. The outcome in series [2] was Active.

Take `COc1ccc2cc(CCCCC(=O)O)ccc2c1`: in series [1], the result was Active. Besides, the result in series [2] was Active.

`COc1ccc2cc(/C=C/C(=O)O)ccc2c1`: in series [1], the outcome was Active. The outcome in series [2] was Active.

As to `COc1ccc(/C=C/C(=O)O)c2ccccc12`, in series [1], the result was Active. For the same compound, the result in series [2] was Active.

With `COc1ccc(CCCCC(=O)O)c2ccccc12`, the outcome in series [1] was Active. Moreover, in series [2], the outcome was Active.

With `COc1ccc2ccccc2c1CCC(=O)O`, in series [1], the outcome was Active. Besides, the outcome in series [2] was Active.
